Test results: the EternaBench riboswitch data

Tested on: MS2 coat protein
Assay: apparent Kd, MS2 coat protein; higher = weaker binding; RNA-MaP array; FMN 200 µM where present
Summary of the method: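 SNAP-549-labelled MS2 coat protein, doubled from 0.7 or 1.5 nM to 3 µM, was titrated over designs transcribed by stalled E. coli RNA polymerase on Illumina sequencing-chip clusters. Titrations were run without and then with constant ligand in 100 mM Tris-HCl pH 7.5, 80 mM KCl, 4 mM MgCl2, BSA, DTT, yeast tRNA and Tween-20. The apparent Kd is the median of filtered per-cluster fits to green signal normalised to red-channel RNA signal and control-cluster median Fmax.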

[1] = designed as: ON switch for flavin mononucleotide, no ligand
[2] = ligand present: flavin mononucleotide, designed as: ON switch for flavin mononucleotide
[3] = designed as: OFF switch for flavin mononucleotide, no ligand
[4] = ligand present: flavin mononucleotide, designed as: OFF switch for flavin mononucleotide

Row | Sequence | apparent Kd [1] [nM] | apparent Kd [2] [nM] | apparent Kd [3] [nM] | apparent Kd [4] [nM]
1 | AAAACAUGAGGAUCACCCAUGUAUAGAUCGGUUGAUAGGAGUGAGGAUAUGCUUAAAAUAAGGUAGCAGAAGGCACUGGGUACA | 37.1 | 40.1 | – | –
2 | AUGUUGUCAGGAUAUCGUUAAUUUAGUUGUUUGUAUUAGUUCGAGAAGGGACAUGAGGAUCACCCAUGUUUGUA | – | – | 32 | 44
3 | CUCCAGCAAGGAUAUACAUGAGGAUCACCCAUGUAAAGACAAGAGUUGGGAGACGCAUGUAGAAGGUGCACAUC | – | – | 38.2 | 69
4 | AGGAGAAAUGUAGGAUAUGGAUAUAUAUAUGGGCAAAGCGCAUAUAUAUAUCCAGAAGGACAUGAGGAUCACCCAUGUUUCCCU | – | – | 11.8 | 13
5 | UUUUUAGCAGGAUAUAUCCACGACUACAUGAGGAUCACCCAUGUGGCCGCUUGAAGUUGUAUAGAAGGGCUUUUUU | – | – | 24.8 | 23.4
6 | AGCUACGUUUCGUAGCAGCUAGGUGAGGAUAUCCUUUACAUGAGGAUCACCCAUGUUUAGCCAUGGGAGAAGGCGCCUAGAAAG | 1090 | 113 | – | –
7 | UUAUUAUAUGUAGGAUAUGCAUAUUAUUAUUAUGCAGAAGGACAUGAGGAUCACCCAUGUAUAUUAUUAUUGUAUAUUAUAUAU | – | – | 28.4 | 46.1
8 | UUGGACGUCGUAGGAUAUGUAGGAUAUUCCGACAUGAGGAUCACCCAUGUUGACAUGGAAGAAGGACAGAAGGACGAUGUCCAU | 4.14 | 3.48 | – | –
9 | AUCACAGCCACAGGAUAUCCACAUGAGGAUCACCCAUGUUACCGAAGGGUAGGAGAAGGGUGGCGCUCGUUGCGGACGAUGAAU | 121 | 15.1 | – | –
10 | UUUACAUGAGGAUCACCCAUGUUAAAAUAAUUAAUUAUAAGUGAGGAUAUAUAAAUUAUAAAAUUGUAGAAGGCACUGGGUAUU | 22 | 23.4 | – | –
11 | ACGUGACGGUGCGCGAGUGGACGGAGAAGGCAGACAUGAGGAUCACCCAUGUGAGCCUGCUAUUCUGAGGAUAUCCGUCCGCUC | – | – | 38.8 | 257
12 | GUCAGCUCGUGAGGAUAUACAACACUGGUUCGGCAGUGUAUUAAGAUCACAUGAGGAUCACCCAUGUAGAAGGCACGAGCUGAU | – | – | 13.6 | 280
13 | CCUCCAUCAUGAGGAUAUGGCACCUUAUUGGUGCCAGAAGGCAUGUCUCUUGACAUGAGGAUCACCCAUGUAAUAAAUUGGAGG | 1150 | 109 | – | –
14 | UUGUUUCGUCAUUAACAUGAGGAUCACCCAUGUAUCGACUCAAAGGAUAUAUAUGCUUGUUUGCAAUAGAAGGUUGAUUGUUGU | 27.9 | 26.5 | – | –
15 | UAACAGCAAGGAUAUACGGGCUGUGCUUUUCAUUUCUUACAACAUGAGGAUCACCCAUGUAGAAGGUGCAACAU | – | – | 32.5 | 76.9
16 | GCAGCGUAUGUAGGAUAUCGGUCAGUUUCUGAUCGAGAAGGACAUGAGGAUCACCCAUGUAUAUUCUAGCGUGAGCUAGGCUGC | – | – | 18.2 | 25.5
17 | UUUUUUUACUAGGAUAUCAGAGUCGAAAGACUCUGAGAAGGAGUAACAUGAGGAUCACCCAUGUGUCCUUUUUU | – | – | 20.1 | 49.3
18 | ACAUGAGGAUCACCCAUGUAUUACAUGGUUAAGUUUAUUAACAGAAGGCGAAAUUACCACUUGAUCGAGGAUAUGUAUUCUAUU | – | – | 49.1 | 43.4
19 | CCUCAGAACAAGAAGGUGGGAGAAGAGUAUAACUAAGGAUAUUGAAAGGGAUGAACAUGAGGAUCACCCAUGUAAGGAAUCGUG | – | – | 52.8 | 40.9
20 | UGAACCUUCACAGGAUAUCAUGCGAAAAUUGCGUGAGAAGGGUGAAUAUGGUGUUCAUAGUUGCACAUGAGGAUCACCCAUGUA | 191 | 128 | – | –
21 | UUAUAUAAUGUGAGGAUAUGCUGGUCCUUGGAUCAGCAGAAGGCACAUGAGGAUCACCCAUGUAGUAAAUUUUA | – | – | 19 | 24.4
22 | CUUUCGUGAGGAUAUCAGUAGUAAUAAAAUAAAAUUACUACUGAGAAGGCACAUGAGGAUCACCCAUGUUCCUC | – | – | 25 | 138
23 | CAUUAAUUGAUUAUUGAAUAUUUACAGGAUAUGUUACAUGAGGAUCACCCAUGUAAAUAUGGGUUACAGAAGGGUAUUUAUAGA | – | – | 36.2 | 32.5
24 | GUCAGCUCGUGAGGAUAUACAACACUGCUUCGGCAGUGUAAUUUCCUCACAUGAGGAUCACCCAUGUAGAAGGCACGAGCUGAU | – | – | 12.7 | 242
25 | GGAUCGAAAGUGAGGAUAUACCACUGGAUACAGUGGUAGAAGGCACAUGAGGAUCACCCAUGUCCUUACGAUCC | – | – | 20.8 | 117
26 | GCUACGUCAGGAUAUCUGAUGUCUAACUUCGGUUAGACAUCAGAGAAGGGACAUGAGGAUCACCCAUGUAGCAA | – | – | 93.5 | 122
27 | GGUGCGUAUGUGAGGAUAUGCUGGUCCUUGGAUCGGCAGAAGGUACAUGAGGAUCACCCAUGUGGUGUCGUUCU | – | – | 382 | 251
28 | UGGAUGUGGGUUCCACAUGAGGAUCACCCAUGUACCGAUGAGAGAAGGCGCGCUGGUUCCCAGGGCGAGGAUAUCUACAUUCAA | – | – | 5.63 | 14.2

Row | Sequence | apparent Kd [1] [nM] | apparent Kd [2] [nM] | apparent Kd [3] [nM] | apparent Kd [4] [nM]
29 | UAUACACAUGAGGAUCACCCAUGUGAGGAUAUGUUAAUUUUAAUGAAAAUUAAAAUUAACAGAAGGCACAUAUA | – | – | 64.1 | 80.3
30 | GGAGCGGAAGGAUAUGCUGCGGGAUUGCAUGGAAAGAAAAUACAUGAGGAUCACCCAUGUAGAAGGUCCGUGAA | – | – | 28.2 | 70.1
31 | AUAUCUAUAUCAGGAUAUGGACAGGCCUGUCCGUAUUGAGACAGUAACAUGAGGAUCACCCAUGUCCAGAAGGGAUCUAUAUAU | – | – | 53.7 | 45.7
32 | GCGGUACAUGAGGAUCACCCAUGUCAGGAUAUCCGCUGUUUGUUGAUUGGCAGGCGGUGGAGAAGGGACUUCGC | – | – | 35.2 | 33.4
33 | UUACCUCAUGAGAAGGACAUGAGGAUCACCCAUGUAGGAUAUCGUGGAAGACAGGUAUUGAAUCUUCGGAUUCAAUACCUGUCU | 331 | 17.1 | – | –
34 | AGAGACCUCACAGGAUAUGCUGGACUUUGUCCAGCAGAAGGGUGAAAACAUGAGGAUCACCCAUGUAUGGUCUCCAAAUUUAAU | 167 | 12.8 | – | –
35 | UAUAUAUAGUAAGGAUAUAUAUUUAUUUUAUAAAUAGAAGGUACAGACAUGAGGAUCACCCAUGUUAUAAUAUGGACAUGUGGA | – | – | 52.5 | 69.4
36 | AAAUAAACUAGCAUAAUAUCCUCACAUGAGGAUCACCCAUGUCAGGAUAUUUGUCCUAAAAGGACAGAGAAGGGACGUGCUAGA | – | – | 5.07 | 6.27
37 | AUCAGCUCGUCAGGAUAUACGUCACUGCGUCAGCAGUGUGGUAAGAUCACAUGAGGAUCACCCAUGUAGAAGGGACAAGCUGAU | – | – | 13.1 | 270
38 | UUAAAUCAUGUAGGAUAUGCAUGGCGAAGCUACGCAGAAGGACAUGAGGAUCACCCAUGUUAUAGCUACAGAGUUCUGUGGCAA | – | – | 102 | 233
39 | UUAGAAUUGCAAGGAUAUCUAAUUUAGAUAGUAAGAGAAGGUGCUUGAUAGUUACAUGAGGAUCACCCAUGUUUUUGGGUUUAU | 545 | 412 | – | –
40 | AAAACAUGAGGAUCACCCAUGUUAAGAUCGGUCAAUAGAAGUGAGGAUAUACGAAGUUAAGGCUGGUAGAAGGCACUGGGUACA | 43.5 | 37.1 | – | –
41 | GCUAGGAGUGUGAGGAUAUGCUGUACCUUGGUACAGCAGAAGGCACAUGAGGAUCACCCAUGUGAAGACCUAGC | – | – | 25.9 | 151
42 | UAGAUGUGAGGAUAUACGUAGAUGCAGGUUCGUGUGGUGCUACAUGAGGAUCACCCAUGUAGAAGGCACGUCUU | – | – | 19.3 | 20.2
43 | GAAUGUCGGGUAGGAUAUGACGUGCCACGGAGGUCAGAAGGGCCACGACAUGAGGAUCACCCAUGUACUAUGUUCCUUUUUCGA | – | – | 13.6 | 31.8
44 | AUGGGACAUGAGGAUCACCCAUGUCCGGUAUAUCGAGGAUAUGGGAUGCUCUUAAUGUAACCAGAAGGCGAUAAAA | 16.6 | 18.9 | – | –
45 | CCGACGAAAGUCGAACGAUGUAGCAGAAGGACAUGAGGAUCACCCAUGUCAGCUGUAACAGCCAUGUAGGAUAUGCUACAUCGC | – | – | 4.16 | 5.51
46 | CCAGAGACAUAAGGAUAUCGAGUGGAAUACACUCGAGAAGGUAUGUGAAAACAUGAGGAUCACCCAUGUGAUCAAUACUCUGGA | 19.4 | 20.2 | – | –
47 | AAAAUGGUACAGAAGGCGGAGCCCAACAUGAGGAUCACCCAUGUAUGGGUGUCGUCAGUAGUUACCGAGGAUAUGUAUCGGUAU | – | – | 6.42 | 7.1
48 | UAAUCACCCUCAUGUACCUGAGGACAUGAGGAUCACCCAUGUAAGGAUAUAGCCAUUAAAUCUAACUAGAAGGUAUAGGUAAUC | – | – | 808 | 624
49 | ACAGGCUUCGAGAAGGACAUGAGGAUCACCCAUGUGCGUGUGAAGCAGCCGUGAGGCUGCAUCAUGUAGGAUAUCGGAGUCUGC | – | – | 73 | 557
50 | GUGGAGUACGUAGGAUAUGUAGGAUAUUCCUACAUGAGGAUCACCCAUGUAUGCAUGGAAGAAGGACAGAAGGACGUGCUCCAG | 208 | 13.5 | – | –
51 | GUUUGUUAUUAGAAGGUGCCAGCGAGAGCUGCAACAUGAGGAUCACCCAUGUGUCGGUGACGACGCAAGGAUAUGGUGGUGGAU | 402 | 193 | – | –
52 | GGAUAGGACAGAGGAUAUACGGAUAGGAUCUACUAUCAAACAAGUCCUACAUGAGGAUCACCCAUGUAGAAGGCUGUCCUAUCG | – | – | 16.9 | 22.1
53 | UCGUGAAGGACAGGAUAUGGACAUGAGGAUCACCCAUGUACAUGGGAAUAUAUACUGAAUUUAUACUAGAAGGGUUACAUAAAU | – | – | 27.4 | 16.7
54 | UAAAAGUGAGGAUAUCCAAUAUAUGACAUGAGGAUCACCCAUGUUUCCACUCGUACCUCCGGAGAAGGCACAAAGU | – | – | 29.5 | 28.5
55 | UGGAAUUGCGAGAAGGACAUGAGGAUCACCCAUGUAGGAUAUCGACCUAGGUGCAGAUCGUUAUAGGAUCUCUUCGCUUCUAGG | 16.7 | 7.14 | – | –
